From ChEMBL document CHEMBL1149144, “Structure-based design of potent retinoid X receptor alpha agonists” (J Med Chem, 2004)

How the values were obtained:
[1] = target: T1, Retinoic acid receptor RXR-alpha (Homo sapiens, UniProt P19793); assay: Binding affinity for retinoid X receptor alpha (RXRalpha), using 9-cis-[3H]-retinoic acid
T1 sequence (P19793 whole entry): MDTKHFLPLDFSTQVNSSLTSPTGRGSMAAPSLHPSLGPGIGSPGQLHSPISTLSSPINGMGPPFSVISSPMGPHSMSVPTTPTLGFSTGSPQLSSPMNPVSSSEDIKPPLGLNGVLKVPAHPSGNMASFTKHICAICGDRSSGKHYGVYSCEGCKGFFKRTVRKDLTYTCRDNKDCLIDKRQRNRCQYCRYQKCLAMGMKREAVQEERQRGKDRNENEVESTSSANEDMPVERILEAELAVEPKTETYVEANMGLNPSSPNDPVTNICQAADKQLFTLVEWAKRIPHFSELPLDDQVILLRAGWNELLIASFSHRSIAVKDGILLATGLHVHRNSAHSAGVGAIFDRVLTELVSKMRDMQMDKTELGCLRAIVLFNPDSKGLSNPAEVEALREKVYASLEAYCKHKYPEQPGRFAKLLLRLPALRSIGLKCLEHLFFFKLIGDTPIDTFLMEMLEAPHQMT
Summary of the method: (§1)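 Scintillation proximity binding assay; Ki from competition of 2.5 nM 9-cis-RA at RXRα and RARα, with test compound up to 10 µM.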

[2] = target: T2, Retinoic acid receptor alpha (Homo sapiens, UniProt P10276); assay: Effective concentration for Retinoic acid receptor alpha activity in CV-1 cells; assay type: functional, cell-based
T2 sequence (P10276 whole entry): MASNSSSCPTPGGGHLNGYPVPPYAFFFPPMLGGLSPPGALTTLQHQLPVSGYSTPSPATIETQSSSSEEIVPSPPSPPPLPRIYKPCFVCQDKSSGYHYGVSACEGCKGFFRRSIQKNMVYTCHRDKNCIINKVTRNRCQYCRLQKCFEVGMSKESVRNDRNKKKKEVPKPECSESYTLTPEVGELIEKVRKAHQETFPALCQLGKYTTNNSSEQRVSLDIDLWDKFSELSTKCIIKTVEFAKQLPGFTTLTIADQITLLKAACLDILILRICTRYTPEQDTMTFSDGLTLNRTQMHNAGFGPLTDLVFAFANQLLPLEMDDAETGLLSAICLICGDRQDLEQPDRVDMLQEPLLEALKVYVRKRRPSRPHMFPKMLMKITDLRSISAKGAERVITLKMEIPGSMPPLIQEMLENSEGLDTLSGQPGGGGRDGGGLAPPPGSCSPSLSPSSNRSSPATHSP
Summary of the method: (§2)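 CV-1 monkey kidney cells transiently transfected with a full-length hRXRα expression vector (RXRα) or a GAL4-hRARα vector (RARα), each with an RXRα- or RARα-responsive reporter gene construct. Top concentration 10 µM; EC50 calculated from the reporter response.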

[3] = target: T1, Retinoic acid receptor RXR-alpha; assay: Effective concentration for Retinoid X receptor alpha activity in CV-1 cells; assay type: functional, cell-based; summary of the method: as §2
[4] = target: T2, Retinoic acid receptor alpha; assay: Binding affinity for retinoic acid receptor alpha (RARalpha), using 9-cis-[3H]-retinoic acid; summary of the method: as §1

| SMILES | Ki [1] [nM] | EC50 [2] [nM] | EC50 [3] [nM] | Ki [4] [nM] |
| --- | --- | --- | --- | --- |
| CC1(C)CCC(C)(C)c2cc(C3CCCc4oc(/C=C/C(=O)O)cc43)ccc21 (stereo in doubt; 60) | 90 | > 790 | 97 | > 1000 |
| Cc1cc2c(cc1C1CCCc3oc(/C=C/C(=O)O)cc31)C(C)(C)CCC2(C)C (stereo not given) | 40 | > 10000 | 29 | > 1000 |
| CC1(C)CCC(C)(C)c2cc(C3CCCc4oc(C(=O)O)cc43)ccc21 (stereo not given) | > 3000 | – | > 10000 | > 1000 |
| CN1Cc2oc(/C=C/C(=O)O)cc2C(c2ccc3c(c2)C(C)(C)CCC3(C)C)C1 (stereo not given) | 79 | – | 70 | > 1000 |
| CC1(C)CCC(C)(C)c2cc(C3CCCc4oc(/C=C/C(=O)O)nc43)ccc21 (stereo not given) | 158 | – | 42 | > 1000 |
| Cc1oc(/C=C/C(=O)O)cc1Cc1ccc2c(c1)C(C)(C)CCC2(C)C | 158 | > 10000 | 106 | > 1000 |
| CC(=CC(=O)O)c1cc2c(o1)CCCC2c1ccc2c(c1)C(C)(C)CCC2(C)C (stereo not given) | 63 | > 10000 | 60 | > 1000 |
| CC1(C)CCC(C)(C)c2cc(C3CCCc4sc(CCC(=O)O)cc43)ccc21 (stereo not given) | 200 | > 10000 | 97 | > 1000 |
| O=C1NC(=O)/C(=C/c2ccc(-c3cccc(Br)c3)o2)S1 | 1500 | – | – | – |
